Calls of active or inactive are those of the source. The rule behind the calls is not given here.
Legend:
Vasopressin V1b receptor = target: T1, Vasopressin V1b receptor (Homo sapiens, UniProt P47901); assay: Displacement of [3H]AVP from human vasopressin V1b receptor expressed in CHO cells co-expressing VIP-luciferase by scintillation counting-based whole cell binding assay
T1 sequence (P47901 whole entry): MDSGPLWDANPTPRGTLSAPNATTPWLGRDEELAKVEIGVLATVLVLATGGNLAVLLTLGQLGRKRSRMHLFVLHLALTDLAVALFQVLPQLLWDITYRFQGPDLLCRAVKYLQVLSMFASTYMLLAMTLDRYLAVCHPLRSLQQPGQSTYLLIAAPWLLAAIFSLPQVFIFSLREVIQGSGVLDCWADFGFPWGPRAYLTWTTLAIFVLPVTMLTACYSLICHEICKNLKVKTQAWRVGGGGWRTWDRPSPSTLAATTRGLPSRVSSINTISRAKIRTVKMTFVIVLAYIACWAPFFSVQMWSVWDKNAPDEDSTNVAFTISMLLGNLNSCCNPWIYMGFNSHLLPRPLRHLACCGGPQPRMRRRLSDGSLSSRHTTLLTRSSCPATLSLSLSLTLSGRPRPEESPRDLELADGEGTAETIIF
Procedure, shortened: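 Whole-cell binding in CHO cells stably expressing human V1b (VIP-luciferase line), grown at 37 °C, 5% CO2 in DMEM/F12 with 10% FBS and 0.4 mg/mL G418. Seeded at 30,000 cells, cultured overnight, washed with PBS. Serially diluted compound with 5 nM [3H]-AVP (final) in PBS, 10 mM MgCl2, 0.1% BSA, 1% DMSO, 30 min at room temperature. Wells washed, dried, scintillation counted.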

[1] = AUCt in Wistar rat at 5 mg/kg, po; format: ADME, organism-based; parameters: dose 5 mg/kg, route oral; settings: plasma
Procedure, shortened: (§1)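 Male Wistar rats. iv dose 1 mg/kg in 10% (v/v) DMA in water. po dose 5 mg/kg in 5% (v/v) mulgofen in saline. Oral AUC reported as AUCt, iv AUC as AUCinf. Values given as mean ± spread.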

Rattus norvegicus [2] = assay: Reduction in desmopressin/CRH-induced ACTH release in po dosed rat hyphalamic-pituitary-adrenal hyperactivity model; format: functional, organism-based
Procedure, shortened: (§2)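 Rats dosed orally with compound or vehicle (5% mulgofen in saline) at T=0. CRH (0.3 µg/kg) or PBS given iv via jugular catheter at T+100 min. dDAVP (0.5 mg/kg) or PBS given iv at T+120 min. 0.5 ml blood taken at T+130 min, kept on ice, centrifuged at 4 °C, plasma stored at -40 °C. ACTH measured by ELISA, drug level by mass spectrometry.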

Homo sapiens [3] = species: Homo sapiens; assay: Selectivity ratio for human vasopressin V1b receptor over human vasopressin V2 receptor
[4] = target: T2, Vasopressin V1b receptor (Homo sapiens) (UniProt P47901); assay: Antagonist activity at human vasopressin V1b receptor expressed CHO cells co-expressing VIP-luciferase assessed as reporter gene linked AVP-mediated intracellular calcium mobilization; format: functional, cell-based
T2 sequence (whole entry): T1 sequence (P47901 whole entry)

[5] = Oral bioavailability in Wistar rat at 5 mg/kg, po; format: ADME, organism-based; settings: in vivo; procedure, shortened: as §1
[6] = Clearance in Wistar rat at 1 mg/kg, iv; format: ADME, organism-based; parameters: dose 1 mg/kg, route intravenous; settings: in vivo; procedure, shortened: as §1
[7] = Inhibition of human Cytochrome P450; format: ADME
[8] = Elimination half life in Wistar rat at 1 mg/kg, iv; format: ADME, organism-based; parameters: dose 1 mg/kg, route intravenous; settings: in vivo, read-out: beta t1/2 (converted); procedure, shortened: as §1
[9] = AUC (infinity) in Wistar rat at 1 mg/kg, iv; format: ADME, organism-based; parameters: time infinity, dose 1 mg/kg, route intravenous; settings: plasma
Procedure, shortened: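 Male Wistar rats given a single intravenous dose of 1 mg/kg in 10% (v/v) DMA in water. AUC taken to infinity from plasma concentrations. Value reported as mean ± variability.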

[10] = Volume of distribution at steady state in Wistar rat at 1 mg/kg, iv; format: ADME, organism-based; parameters: dose 1 mg/kg, route intravenous; settings: in vivo, read-out: Vdss; procedure, shortened: as §1
[11] = Apparent permeability of the compound from basolateral to apical side in human Caco2 cell membrane; format: ADME, cell-based; settings: Caco-2
[12] = Apparent permeability of the compound from apical to basolateral side in human Caco2 cell membrane; settings: Caco-2
Homo sapiens [13] = species: Homo sapiens; assay: Selectivity ratio for human vasopressin V1b receptor over human oxytocin receptor
Homo sapiens [14] = species: Homo sapiens; assay: Selectivity ratio for human vasopressin V1b receptor over human vasopressin V1a receptor
[15] = Intrinsic clearance in human liver microsomes
Rattus norvegicus [16] = assay: Reduction in desmopressin-induced ACTH release in rat hyphalamic-pituitary-adrenal hyperactivity model at 10 mg/kg, po; format: functional, organism-based; parameters: dose 10 mg/kg; procedure, shortened: as §2

Row | Structure (SMILES) | IC50 (Vasopressin V1b receptor) | other results
1 | CC(C)NC(=O)Cn1c(-c2cccc(Cl)c2)nc2ccc(-c3cccc(CN(C)C)c3)cc2c1=O | 19 nM | –
2 | CC(C)CNC(=O)Cn1c(-c2ccccc2)nc2ccc(-c3cccc(CN4CCC4)c3)cc2c1=O | 1040 nM | –
3 | CC(C)NC(=O)Cn1c(-c2cccc(Cl)c2)nc2ccc(-c3cccc(CN4CCC4)c3)cc2c1=O | 60 nM | –
4 | COc1ccccc1-c1nc2ccc(-c3cccc(CN4CCC4)c3)cc2c(=O)n1CC(=O)NC(C)C | 610 nM | –
5 | CC(C)(C)NC(=O)Cn1c(-c2ccccc2)nc2ccc(-c3cccc(CN4CCC4)c3)cc2c1=O | 187 nM | –
6 | COc1cc(-c2nc3ccc(-c4cccc(CN(C)C)c4)cc3c(=O)n2CC(=O)NC(C)C)ccc1F | 1 nM | AUC(0-t) [1]: 930 ng·h/mL; inhibition (Rattus norvegicus [2]): Dose-dependent effect; fold change (FC) (Homo sapiens [3]): > 10000; Activity [4]: Active; bioavailability [5]: 45%; clearance [6]: 40.2 mL/min/kg; IC50 [7]: > 17000 nM; half-life [8]: 1.61 h; AUC(0-inf) [9]: 441 ng·h/mL; Vd [10]: 4.85 L/kg; Papp B→A [11]: 9.1 ×10⁻⁶ cm/s; Papp A→B [12]: 6.8 ×10⁻⁶ cm/s; fold change (FC) (Homo sapiens [13]): > 10000; fold change (FC) (Homo sapiens [14]): > 10000; microsomal CLint [15]: < 12 µL/min/mg; inhibition (Rattus norvegicus [16]): Active
7 | O=C(Cn1c(-c2ccccc2)nc2ccc(-c3cccc(CN4CCCCC4)c3)cc2c1=O)NCC1CC1 | 60 nM | –
8 | COc1cccc(-c2nc3ccc(-c4cccc(CN5CCCCC5)c4)cc3c(=O)n2CC(=O)NC(C)C)c1 | 2 nM | –
9 | O=C(Cn1c(-c2ccccc2)nc2ccc(-c3cccc(CN4CCC4)c3)cc2c1=O)NCC1CC1 | 275 nM | –
10 | COc1cccc(-c2nc3ccc(-c4ccc(CN(C)C)o4)cc3c(=O)n2CC(=O)NC(C)C)c1 | 700 nM | –
11 | O=C(Cn1c(-c2ccccc2)nc2ccc(-c3ccccc3CN3CCCCC3)cc2c1=O)NCC1CC1 | > 20000 nM | –
12 | CCN(CC)Cc1cccc(-c2ccc3nc(-c4ccccc4)n(CC(=O)NCC4CC4)c(=O)c3c2)c1 | 540 nM | –
13 | COCCNCc1cccc(-c2ccc3nc(-c4ccccc4)n(CC(=O)NCC4CC4)c(=O)c3c2)c1 | 642 nM | –
14 | CNCc1cccc(-c2ccc3nc(-c4ccccc4)n(CC(=O)NCC4CC4)c(=O)c3c2)c1 | 320 nM | –
15 | O=C(Cn1c(-c2ccccc2)nc2ccc(-c3cccc(CN4CCOCC4)c3)cc2c1=O)NCC1CC1 | 79 nM | –
16 | COc1cccc(-c2nc3ccc(-c4cncc(CN(C)C)c4)cc3c(=O)n2CC(=O)NC(C)C)c1 | 77 nM | –
17 | COc1cccc(-c2nc3ccc(-c4cccc(CN(C)C)n4)cc3c(=O)n2CC(=O)NC(C)C)c1 | 37 nM | –

Row | Structure (SMILES) | IC50 (Vasopressin V1b receptor) | other results
18 | O=C(Cn1c(-c2ccccc2)nc2ccc(-c3ccc(CN4CCOCC4)cc3)cc2c1=O)NCC1CC1 | > 20000 nM | –
19 | O=C(Cn1c(-c2ccccc2)nc2ccc(-c3ccc(CN4CCCCC4)cc3)cc2c1=O)NCC1CC1 | > 20000 nM | –
20 | O=C(Cn1c(-c2ccccc2)nc2ccc(-c3cccc(CN4CCC4)c3)cc2c1=O)NC1CCCC1 | 238 nM | –
21 | CC(C)NC(=O)Cn1c(-c2cccc(Cl)c2)nc2ccc(-c3cccc(CN4CCCCC4)c3)cc2c1=O | 9 nM | –
22 | COc1cccc(-c2nc3ccc(-c4ccc(CN(C)C)s4)cc3c(=O)n2CC(=O)NC(C)C)c1 | 500 nM | –
23 | NCc1cccc(-c2ccc3nc(-c4ccccc4)n(CC(=O)NCC4CC4)c(=O)c3c2)c1 | 1200 nM | –
24 | CCCNC(=O)Cn1c(-c2ccccc2)nc2ccc(-c3cccc(CN4CCC4)c3)cc2c1=O | 2350 nM | –
25 | COc1cccc(-c2nc3ccc(-c4cc(CN(C)C)ccc4F)cc3c(=O)n2CC(=O)NC(C)C)c1 | 7 nM | Papp B→A [11]: 23.3 ×10⁻⁶ cm/s; Papp A→B [12]: 12.1 ×10⁻⁶ cm/s; microsomal CLint [15]: 58 µL/min/mg
26 | O=C(Cn1c(-c2ccccc2)nc2ccc(-c3cccc(CN4CCCC4)c3)cc2c1=O)NCC1CC1 | 388 nM | –
27 | CN(C)Cc1cccc(-c2ccc3nc(-c4ccccc4)n(CC(=O)NCC4CC4)c(=O)c3c2)c1 | 314 nM | –
28 | COc1cccc(-c2nc3ccc(-c4cccc(CN(C)C)c4)cc3c(=O)n2CC(=O)NC(C)C)c1 | 9 nM | microsomal CLint [15]: 45 µL/min/mg
29 | COc1cccc(-c2nc3ccc(-c4cc(CN(C)C)ccn4)cc3c(=O)n2CC(=O)NC(C)C)c1 | 52 nM | –
30 | COc1cccc(-c2nc3ccc(-c4cccc(CN5CCC5)c4)cc3c(=O)n2CC(=O)NC(C)C)c1 | 46 nM | –
31 | O=C(Cn1c(-c2ccccc2)nc2ccc(-c3ccccc3CN3CCOCC3)cc2c1=O)NCC1CC1 | > 20000 nM | –
32 | O=C(Cn1c(-c2ccccc2)nc2ccc(-c3cccc(CN4CCC4)c3)cc2c1=O)NC1CC1 | 2550 nM | –
33 | CC(C)NC(=O)Cn1c(-c2ccccc2)nc2ccc(-c3cccc(CN4CCC4)c3)cc2c1=O | 397 nM | –
